From ChEMBL document CHEMBL2346581, “Increasing the efficiency of ligands for FK506-binding protein 51 by conformational control” (J Med Chem, 2013)

Experiments:
[1] = biological target: T1, Peptidyl-prolyl cis-trans isomerase FKBP5 (Homo sapiens, UniProt Q13451); assay: Binding affinity to human FKBP51 by competitive fluorescence polarization assay
T1 sequence (Q13451 whole entry): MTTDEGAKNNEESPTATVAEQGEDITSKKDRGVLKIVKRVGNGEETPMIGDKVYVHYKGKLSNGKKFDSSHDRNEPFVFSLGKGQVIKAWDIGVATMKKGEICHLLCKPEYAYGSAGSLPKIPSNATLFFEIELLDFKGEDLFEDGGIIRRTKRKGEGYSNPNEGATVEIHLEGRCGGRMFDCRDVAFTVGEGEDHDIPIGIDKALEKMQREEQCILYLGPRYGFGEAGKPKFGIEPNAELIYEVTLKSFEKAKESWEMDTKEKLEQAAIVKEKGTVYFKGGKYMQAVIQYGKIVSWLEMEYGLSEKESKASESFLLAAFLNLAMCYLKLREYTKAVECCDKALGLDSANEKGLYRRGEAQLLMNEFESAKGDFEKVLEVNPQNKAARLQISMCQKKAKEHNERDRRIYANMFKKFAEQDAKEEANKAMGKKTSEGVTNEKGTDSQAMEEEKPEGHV
Procedure, shortened: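 Competitive fluorescence polarization binding assay against the purified FK506-binding domain of human FKBP51, run per a previously described protocol. The read-out is K_i.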

[2] = biological target: Peptidyl-prolyl cis-trans isomerase FKBP1A (Homo sapiens, UniProt P62942); assay: Binding affinity to FKBP12 (unknown origin) by competitive fluorescence polarization assay
[3] = biological target: T1, Peptidyl-prolyl cis-trans isomerase FKBP5; assay: Binding affinity to human His-tagged FKBP51 FK1 domain (1 to 140) by isothermal titration calorimetric analysis
[4] = biological target: T2, Peptidyl-prolyl cis-trans isomerase FKBP5 (Homo sapiens) (UniProt Q13451); assay: Binding affinity to FKBP51 (unknown origin) assessed as increase in [3H]-dexamethasone binding to glucocorticoid receptor
T2 sequence (whole entry): T1 sequence (Q13451 whole entry)
Procedure, shortened: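 Reconstituted glucocorticoid receptor (GR) hormone-binding assay. GR-containing lysates were supplemented with purified FKBP51 and incubated with ³H-dexamethasone across a range of compound concentrations. Free ³H-dexamethasone was removed with charcoal–dextran, and GR-bound ³H-dexamethasone was then measured as the read-out.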

Peptidyl-prolyl cis-trans isomerase FKBP1A, sequence (P62942 whole entry, the tested form may be a part): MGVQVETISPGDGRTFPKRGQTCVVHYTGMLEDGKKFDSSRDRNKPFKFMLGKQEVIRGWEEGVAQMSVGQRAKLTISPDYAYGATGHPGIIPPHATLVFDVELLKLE

Structure (SMILES) | Ki [1] [µM] | Ki [2] [µM] | Kd [3] [µM] | Activity [4]
COc1ccc(OCCN2CC3CCCC(C2=O)N3S(=O)(=O)c2ccc3[nH]c(=O)sc3c2)cc1OC (stereo not given) | – | – | 10.5 | Dose-dependent effect
CCN1CC2CCCC(C1=O)N2C(=O)C(=O)c1cc(OC)c(OC)c(OC)c1 (stereo not given) | > 100 | – | – | –
COc1ccc(OCCN2CCC3CCCC(C2=O)N3S(=O)(=O)c2cc(Cl)cc(Cl)c2)cc1OC (stereo not given) | 8.8 | – | – | –
COc1ccc(OCCN2CCC3CCCC(C2=O)N3C(=O)C(=O)c2cc(OC)c(OC)c(OC)c2)cc1OC (stereo not given) | 23.7 | – | – | –
COc1ccc(OCCOC(=O)C2CCCCN2C(=O)C(=O)c2cc(OC)c(OC)c(OC)c2)cc1OC (stereo not given) | > 100 | – | – | –
COc1ccc(OCCN2CCC3CCCC(C2=O)N3S(=O)(=O)c2ccc3[nH]c(=O)sc3c2)cc1OC (stereo not given) | – | – | 0.36 | Dose-dependent effect
COc1ccc(OCCOC(=O)C2CCCCN2S(=O)(=O)c2ccc3ncsc3c2)cc1OC (stereo not given) | > 100 | – | – | –
COc1ccc(OCCOC(=O)C2CCCCN2S(=O)(=O)c2cc(Cl)cc(Cl)c2)cc1OC (stereo not given) | > 100 | – | – | –
COc1ccc(OCCN2CC3CCCC(C2=O)N3S(=O)(=O)c2cc(Cl)cc(Cl)c2)cc1OC (stereo not given) | 1.2 | – | – | –

The next lines start with results.

Ki [1] [µM] | Ki [2] [µM] | Structure (SMILES) | Kd [3] [µM] | Activity [4]
2.7 | – | CCC(C)(C)C(=O)C(=O)N1CCCCC1C(=O)O[C@H](CCc1ccc(OC)c(OC)c1)c1cccc(OCC(=O)O)c1 (stereo not given in full) | – | –
> 100 | 0.87 | COc1cc2c(c(OC)c1)[C@]1(C)C3CCC[C@@H](C(=O)N1CC2)N3S(=O)(=O)c1cc(Cl)cc(Cl)c1 | – | –
> 100 | 2.8 | COc1cc2c(c(OC)c1)[C@]1(C)C3CCC[C@@H](C(=O)N1CC2)N3C(=O)C(=O)[C@]1(C)CCCC[C@H]1C | – | –
0.2 | – | COc1ccc(CC[C@@H](OC(=O)C2CCCCN2S(=O)(=O)c2cc(Cl)c(O)c(Cl)c2)c2cccc(OCCN3CCOCC3)c2)cc1OC (stereo not given in full) | – | –
0.003 | – | CO[C@H]1C[C@@H]2CC[C@@H](C)[C@@](O)(O2)C(=O)C(=O)N2CCCC[C@H]2C(=O)O[C@H]([C@H](C)C[C@@H]2CC[C@@H](O)[C@H](OC)C2)CC(=O)[C@H](C)/C=C(\C)[C@@H](O)[C@@H](OC)C(=O)[C@H](C)C[C@H](C)/C=C/C=C/C=C/1C [SIROLIMUS] | – | –
13.8 | – | COc1ccc(CC[C@@H](OC(=O)C2CCCCN2S(=O)(=O)c2cc(Cl)cc(Cl)c2)c2cccc(OCC(=O)O)c2)cc1OC (stereo not given in full) | – | –
18.1 | 0.5 | COc1cc2c(c(OC)c1)[C@]1(C)C3CCC[C@@H](C(=O)N1CC2)N3C(=O)C(=O)c1cc(OC)c(OC)c(OC)c1 | – | –
> 100 | – | CCOC(=O)C1CCCCN1S(=O)(=O)c1ccc2[nH]c(=O)sc2c1 (stereo not given) | – | –
0.08 | – | C=CC[C@@H]1/C=C(\C)C[C@H](C)C[C@H](OC)[C@H]2O[C@@](O)(C(=O)C(=O)N3CCCC[C@H]3C(=O)O[C@H](/C(C)=C/[C@@H]3CC[C@@H](O)[C@H](OC)C3)[C@H](C)[C@@H](O)CC1=O)[C@H](C)C[C@@H]2OC [TACROLIMUS ANHYDROUS] | – | –
> 100 | 2.1 | COc1cc2c(c(OC)c1)[C@]1(C)C3CCC[C@@H](C(=O)N1CC2)N3S(=O)(=O)c1cc(Cl)c(O)c(Cl)c1 | – | –
7.6 | – | COc1ccc(OCCOC(=O)C2CCCCN2S(=O)(=O)c2ccc3[nH]c(=O)sc3c2)cc1OC (stereo not given) | 3.3 | Dose-dependent effect
> 100 | 27.7 | CCC(C)(C)C(=O)C(=O)N1C2CCC[C@H]1C(=O)N1CCc3cc(OC)cc(OC)c3[C@]21C | – | –
